The values that follow come from ChEMBL document CHEMBL3098124, “Design, synthesis and anti-Alzheimer properties of dimethylaminomethyl-substituted curcumin derivatives” (Bioorg Med Chem Lett, 2014).

Data set [1] can be described thus: Antioxidant activity assessed as galvinoxyl free radical scavenging activity after 19 hrs. In kind it is functional. The method, boiled down:
(§1)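 In vitro scavenging of DPPH or galvinoxyl radicals by a literature method. IC50 reported in µM as mean ± S.E.M.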

Data set [2] relates to Radical scavenging activity. Briefly: Antioxidant activity assessed as DPPH free radical scavenging activity after 4 hrs. Format: functional. In a few lines: as §1
The target in data set [3] is Amyloid-beta precursor protein (Homo sapiens) (UniProt P05067). Briefly: Inhibition of amyloid beta-42 self-aggregation (unknown origin) after 1 hr by ThT fluorescence assay. The method, boiled down:
(§2)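 Aβ42 self-aggregation read by Thioflavin T fluorescence. Test concentrations were 5, 50 and 100 µM. Each result is the mean of 3 measurements ± SEM. Statistics by one-way ANOVA with Tukey's multiple comparison test against Aβ alone.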

Data set [4] has the same target. Briefly: Inhibition of amyloid beta-42 self-aggregation (unknown origin) at 50 uM after 1 hr by ThT fluorescence assay relative to control. The method, boiled down:
as §2

Data set [5] shares this target. Nature of the data set: Inhibition of amyloid beta-42 self-aggregation (unknown origin) at 100 uM after 1 hr by ThT fluorescence assay relative to control. The method, boiled down:
as §2

Data set [6] is described as follows: Aqueous solubility of the compound. In kind it is physicochemical.
The nature of data set [7]: Chemical stability of the compound in PBS at pH 7.4 at […] measured up to 120 mins by absorption spectroscopic analysis in presence of 0.1% FBS. In kind it is physicochemical. The conditions noted are these: buffer, pH 7.4, 2 h. In a few lines: (§3)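 Visible absorption at 410 nm tracked over time in phosphate-buffered solution, pH 7.4, under daylight. FBS was 0.1% for line 5 and absent for line 4. Stability expressed as A/A0, with A0 the absorbance at 0 min.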

The nature of data set [8]: n-octanol-water partition coefficient, log P of the compound by HPLC analysis. Format: physicochemical. The method, boiled down:
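Experimental logP determined in an octanol–water system for two representative compounds. All other values were calculated in silico.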

Data set [9] can be described thus: Chemical stability of the compound in PBS at pH 7.4 at […] measured up to 120 mins by absorption spectroscopic analysis in absence of 0.1% FBS. In kind it is physicochemical. The conditions noted are these: buffer, pH 7.4, 2 h. In a few lines: as §3

Each structure is given as a SMILES string.

Sequence of Amyloid-beta precursor protein (Homo sapiens) (P05067 whole entry): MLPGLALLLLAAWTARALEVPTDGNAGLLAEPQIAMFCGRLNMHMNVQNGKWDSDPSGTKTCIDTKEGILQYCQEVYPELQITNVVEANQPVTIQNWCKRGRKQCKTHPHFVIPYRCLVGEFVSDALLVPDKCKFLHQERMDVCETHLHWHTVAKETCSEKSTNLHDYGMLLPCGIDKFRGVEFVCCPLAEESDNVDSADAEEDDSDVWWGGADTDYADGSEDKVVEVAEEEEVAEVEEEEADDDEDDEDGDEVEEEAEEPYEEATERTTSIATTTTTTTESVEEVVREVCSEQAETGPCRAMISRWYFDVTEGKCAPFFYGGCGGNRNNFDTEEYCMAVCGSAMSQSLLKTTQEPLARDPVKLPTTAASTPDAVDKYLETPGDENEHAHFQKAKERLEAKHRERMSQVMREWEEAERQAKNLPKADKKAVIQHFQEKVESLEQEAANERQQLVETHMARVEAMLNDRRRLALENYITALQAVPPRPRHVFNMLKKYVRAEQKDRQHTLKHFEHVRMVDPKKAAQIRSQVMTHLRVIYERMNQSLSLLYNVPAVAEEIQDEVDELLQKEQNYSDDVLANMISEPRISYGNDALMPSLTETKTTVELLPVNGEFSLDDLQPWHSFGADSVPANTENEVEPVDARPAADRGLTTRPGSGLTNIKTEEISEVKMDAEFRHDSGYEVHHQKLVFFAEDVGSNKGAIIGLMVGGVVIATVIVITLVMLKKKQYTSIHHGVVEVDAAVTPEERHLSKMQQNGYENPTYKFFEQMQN

A word on the IC50: it is the midpoint of a concentration-inhibition curve. Regarding `CN(C)Cc1cc(/C=C/C(=O)/C=C(O)/C=C/c2ccc(Cl)cc2)ccc1O`, the IC50 was found to be 41.1 µM in [1] and 11.1 µM in [2].
In general, inhibition refers to the share of the control response that was lost under treatment. In the case of `CN(C)Cc1cc(/C=C/C(=O)/C=C(O)/C=C/c2ccc(O)c(CN(C)C)c2)ccc1O` [listing 1 of 2 here], the inhibition entry in [3] is “Dose-dependent effect”; in [4], 28%; in data set [5], 32%.
As to `COc1ccc(/C=C/C(O)=C/C(=O)/C=C/c2ccc(O)c(CN(C)C)c2)cc1OC`, the results for the IC50 in data set [1] and in [2] were 27.4 µM and 29.9 µM, respectively.
On the same counts, the results for `Cc1ccc(/C=C/C(O)=C/C(=O)/C=C/c2ccc(O)c(CN(C)C)c2)cc1` are 22 µM and 18.7 µM.
Regarding `COc1cc(/C=C/C(=O)CC(=O)/C=C/c2ccc(O)c(OC)c2)ccc1O`, the values for the inhibition entry in data set [3], in data set [4] and in data set [5] were “Dose-dependent effect”, 24% and 29%, respectively.
The solubility is the concentration that dissolves in the medium under given conditions. Higher therefore signals a readily soluble substance. In the case of `CN(C)Cc1cc(/C=C/C(=O)/C=C(O)/C=C/c2ccc(O)c(CN(C)C)c2)ccc1O.Cl.Cl`, the concentration in solution in [6] (solubility) came to 16700 µg/mL.
In data set [6], `COc1cc(/C=C/C(O)=C/C(=O)/C=C/c2ccc(O)c(CN(C)C)c2)ccc1O.Cl` came in with a solubility of 1200 µg/mL.
As to `CN(C)Cc1cc(/C=C/C(=O)/C=C(O)/C=C/c2cccc(O)c2)ccc1O`, the IC50 in [1] stood at 6.9 µM; in data set [2], 4 µM.
One may read the logP as the decadic logarithm of the partition coefficient of the neutral form, usually between octanol and water. Turning to `CN(C)Cc1cc(/C=C/C(=O)/C=C(O)/C=C/c2ccc(O)c(CN(C)C)c2)ccc1O` [listing 2 of 2 here], the Stability entry in data set [7] and in data set [9] was “Stable” each time. In addition, in [8], the lipophilicity (logP) was 3.48. The IC50 is 4.9 µM in data set [1] and 1.6 µM in data set [2].
Take `COc1ccc(/C=C/C(O)=C/C(=O)/C=C/c2ccc(O)c(CN(C)C)c2)cc1`: the IC50 worked out at 11.9 µM in data set [1] and 15.1 µM in [2].
Regarding `COc1cc(/C=C/C(O)=C/C(=O)/C=C/c2ccc(O)c(CN(C)C)c2)ccc1O`, in [8], the lipophilicity (logP) is 3.65.
Regarding `CN(C)Cc1cc(/C=C/C(=O)/C=C(O)/C=C/c2ccc(O)cc2)ccc1O`, the IC50 in data set [1] turned out to be 7.6 µM; in data set [2], 1.5 µM.
Taken in the same sequence, the figures for `CN(C)Cc1cc(/C=C/C(=O)/C=C(O)/C=C/c2ccc(F)cc2)ccc1O` were 22.3 µM and 24.1 µM.
